The record followed here is ChEMBL document CHEMBL1671785, “Synthesis, physical-chemical characterisation and biological evaluation of novel 2-amido-3-hydroxypyridin-4(1H)-ones: Iron chelators with the potential for treating Alzheimer's disease” (Bioorg Med Chem, 2011).

SMILES strings stand for the structures. Calls of active or inactive are those of the source. The rule behind the calls is not given here.

Data set [1] concerns Glycine max. The data set is described as follows: Inhibition of soybean lipoxygenase at 100 uM after 15 mins.
The test system of data set [2] is Glycine max. Put plainly: Inhibition of soybean lipoxygenase at 10 uM after 15 mins. The method in brief:
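Soybean lipoxygenase in 0.2 M borate buffer, pH 9, was pre-incubated 15 min with the compound (100 µM solution, 10 µM final in cuvette). The reaction was started with linoleic acid (1 mM). Linoleic hydroperoxide formation was followed at 234 nm for 10 min, and rates were computed using ε = 23600 M⁻¹ cm⁻¹.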

A short description of data set [3]: Inhibition of soybean lipoxygenase after 15 mins. More on the design: species or system Glycine max.
A short description of data set [4]: Lipophilicity, log D of the compound at pH 7.4. The note with it: buffer. It is filed as physicochemical. The method in brief:
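After centrifugal separation, the loss of aqueous-phase absorbance gives the octanol/buffer concentration ratio.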

A short description of data set [5]: Association constant pKa of the compound. It is filed as physicochemical. The method in brief:
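Ligand pKa by automated potentiometric titration with spectral scans in 0.1 M KCl at 25 ± 0.1 °C. pH was raised or lowered in 0.1-unit steps with KOH or HCl, and readings were taken once pH drifted by <0.001 over 3 s. A 1 min equilibration was used at each step before analysis of the titration data.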

The target in data set [6] is Tyrosine 3-monooxygenase (Rattus norvegicus) (UniProt P04177). The data set is described as follows: Inhibition of tyrosine hydroxylase in rat striata at 10 uM after 20 mins. In a few lines:
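Rat striatal homogenate (1:9 in 0.32 M sucrose, about 3 mg tissue) in 0.5 M potassium phosphate, pH 6.0, with m-hydroxybenzylhydrazine, 1 mM 6,7-dimethyltetrahydropterine and chelator (1–100 µM). The reaction is started with L-tyrosine (0.4 mM final) for 20 min at 37 °C. L-DOPA is extracted on alumina and quantified by HPLC against α-methyldopa. Triplicate; non-enzymatic background measured using 3-iodotyrosine.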

Another data set deals with Cortical neurone. Put plainly: Neuroprotective activity against FeNTA-induced loss of synaptic integrity in rat cortical neurones assessed as damage to cell bodies at 30 uM by phase contrast microscopy. The data set is classed as functional.
A short description of data set [7]: Iron chelating activity of the compound. It is filed as functional. In a few lines: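 Affinity is given as pM, the negative log of free Fe(III), at total metal 10⁻⁶ M and total ligand 10⁻⁵ M, pH 7.4. Stability constants come from automated potentiometric/spectrophotometric titration in 0.1 M KCl at 25 °C with 5 min equilibration per 0.1 pH step. Data analysed by pHab.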

Chain of Tyrosine 3-monooxygenase (Rattus norvegicus) (P04177 whole entry): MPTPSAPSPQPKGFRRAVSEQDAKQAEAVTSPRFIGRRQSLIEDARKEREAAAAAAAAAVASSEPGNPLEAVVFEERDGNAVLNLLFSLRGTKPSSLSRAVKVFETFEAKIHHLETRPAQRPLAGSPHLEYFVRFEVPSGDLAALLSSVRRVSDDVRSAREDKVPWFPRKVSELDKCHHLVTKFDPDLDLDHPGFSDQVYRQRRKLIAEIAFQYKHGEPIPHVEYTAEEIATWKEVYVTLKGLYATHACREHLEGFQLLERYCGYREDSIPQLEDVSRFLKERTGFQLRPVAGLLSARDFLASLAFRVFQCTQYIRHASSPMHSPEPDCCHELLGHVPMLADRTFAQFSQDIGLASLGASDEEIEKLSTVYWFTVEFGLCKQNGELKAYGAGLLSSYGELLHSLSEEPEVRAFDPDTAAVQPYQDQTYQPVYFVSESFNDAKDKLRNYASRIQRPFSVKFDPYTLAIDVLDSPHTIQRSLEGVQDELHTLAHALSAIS

Broadly, the inhibition is the drop in the measured response relative to a control, in per cent. A higher inhibition goes with a strong effect. A word on the EC50: it is the midpoint of the concentration-response curve. `CCc1c(O)c(=O)ccn1CC`: the inhibition in the data set with Glycine max [1] came out at 87.4%; in the data set on Glycine max [2], 43%. The same compound showed a concentration for a half-maximal effect (EC50) in data set [3] of 11 µM.
As usually defined, the logD is lipophilicity at a set pH, counting ionised and neutral species. As usually defined, the pKa is the pH at which an ionisable group is half protonated. Regarding `C[C@H](NC(=O)c1nccc(O)c1O)C(=O)NCc1ccccc1.Cl`, the inhibition came to 54% with Glycine max [1] and 3.3% in the data set with Glycine max [2]. This compound showed an EC50 in data set [3] of 80 µM. Moreover, in data set [4], the logD is 0.03. Besides, in data set [5], the pKa turned out to be 6. In addition, the result in data set [6] was inactive. The outcome with Cortical neurone was Active. Further, in data set [7], the Activity stood at 18.9.
On to `Cc1c(O)c(=O)ccn1C` [DEFERIPRONE], for which the inhibition with Glycine max [1] was found to be 58%. In data set [3], the response was half-maximal at 64 µM (EC50).
Consider `CC(C)CNC(=O)CNC(=O)c1nccc(O)c1O.Cl`, for which the inhibition in the data set on Glycine max [1] is 70%; in the data set on Glycine max [2], 9.3%. In addition, the response in data set [3] was half-maximal at 44 µM (EC50). In data set [4], this compound returned a logD of -0.33. The compound also registered a pKa in data set [5] of 6.2. The compound further yielded an Activity in data set [7] of 20.6.
As to `CC(C)CNC(=O)[C@H](C)NC(=O)c1nccc(O)c1O.Cl`, the values for the inhibition in the data set with Glycine max [1] and in the data set on Glycine max [2] were 71% and 15.3%, respectively. In data set [3], this compound gave an EC50 of 37 µM. Also, the logD in data set [4] was -0.08. Moreover, the pKa in data set [5] was 6. The same compound had an Activity in data set [7] of 19.2.
`CNC(=O)[C@H](C)NC(=O)c1nccc(O)c1O.Cl`: the inhibition came to 61% with Glycine max [1] and 2.7% in the data set on Glycine max [2]. Besides, in data set [3], the midpoint of the response, the EC50, lay at 66 µM. Besides, in data set [4], the log distribution coefficient (logD) is -1.1. In data set [5], this compound had a pKa of 6. The result in data set [6] was inactive. Further, the Activity in data set [7] came to 19.1.
As to `CNC(=O)[C@H](Cc1ccccc1)NC(=O)c1nccc(O)c1O.Cl`, the inhibition in the data set with Glycine max [1] came out at 71%; in the data set with Glycine max [2], 27.6%. For the same compound, in data set [3], it took 25 µM to reach a half-maximal effect (EC50). In data set [4], the logD was -0.11. In data set [5], the pKa worked out at 6.1. Moreover, the result in data set [6] was Active. Moreover, the Activity in data set [7] turned out to be 21.4.
Regarding `CC(C)CNC(=O)[C@H](Cc1ccccc1)NC(=O)c1nccc(O)c1O.Cl`, the inhibition in the data set with Glycine max [1] was determined as 81%; in the data set on Glycine max [2], 46.5%. Further, the EC50 in data set [3] is 13 µM. Also, in data set [4], the logD stood at 0.39. This compound registered a pKa in data set [5] of 6. Moreover, the result in data set [6] was Active. The compound also gave an Activity in data set [7] of 20.4.
`CNC(=O)CNC(=O)c1nccc(O)c1O.Cl`: the inhibition with Glycine max [1] is 68%; in the data set on Glycine max [2], 19.3%. This compound also returned an EC50 in data set [3] of 56 µM. The compound further gave a pH-dependent lipophilicity (logD) in data set [4] of -1.42. In data set [5], the pKa was found to be 6.3. In data set [7], this compound gave an Activity of 20.8.
Consider `Cl.O=C(CNC(=O)c1nccc(O)c1O)NCc1ccccc1`, for which the inhibition with Glycine max [1] came out at 62%; in the data set with Glycine max [2], 8.3%. In addition, in data set [3], the half-maximal effective concentration (EC50) was found to be 54 µM. Also, the logD in data set [4] was 0.01. In data set [5], this compound returned a pKa of 6.2. The compound further returned an Activity in data set [7] of 19.1.
In the case of `Cl.O=C(N[C@@H](Cc1ccccc1)C(=O)NCc1ccccc1)c1nccc(O)c1O`, the inhibition in the data set on Glycine max [1] was determined as 60%; in the data set on Glycine max [2], 30.2%. In data set [3], this compound registered an EC50 of 52 µM. The compound further yielded a logD in data set [4] of 0.9. Further, the pKa in data set [5] turned out to be 6. For the same compound, the result in data set [6] was Active. In addition, in data set [7], the Activity is 21.5.
